Series [1] can be described thus: Equilibrium solubility of compound at pH 7.4 incubated for 24 to 48 hrs by HPLC analysis. Format: physicochemical. The following applies: buffer, time 24-48 hrs. The procedure, abridged:
(§1)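 For equilibrium solubility, excess solid was added to 3–4 mL of medium, in triplicate. Suspension pH was read after equilibration. Solids were removed by centrifugation at 4000 rpm at 25 °C, and the supernatant was passed through a 0.45 µm filter, discarding the first 2 mL. The filtrate was quantified by HPLC against standard curves.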

Series [2] can be described thus: Stability of compound at pH 7.4 assessed as prodrug remaining level at 125 ug/ml incubated for 3 hrs by HPLC analysis. Format: physicochemical. To be noted: buffer, pH 7.4, 3 h, at 125 µg/mL.
A short description of series [3]: Solubility in FeSSIF at pH 5. Format: physicochemical. The essentials: as §1
Series [4] can be described thus: Equilibrium solubility of compound at pH 1 incubated for 24 to 48 hrs by HPLC analysis. The class given is physicochemical. To be noted: buffer, time 24-48 hrs. The essentials: as §1
A short description of series [5]: Stability of compound at pH 7.4 assessed as prodrug remaining level at 125 ug/ml incubated for 24 hrs by HPLC analysis. To be noted: buffer, pH 7.4, 24 h, at 125 µg/mL. The class given is physicochemical. The essentials: (§2)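 A DMSO stock of about 1.25 mg/mL was diluted into 0.1 N HCl (pH 1) or 50 mM phosphate buffer (pH 7.4), giving final concentrations of ~125 µg/mL prodrug and 10% DMSO. The solution was filtered and held at 37 °C in the HPLC autosampler, with injections at several times over 24 h. Percent remaining was calculated from prodrug peak area relative to t0.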

A short description of series [6]: Stability of compound at pH 1 assessed as prodrug remaining level at 125 ug/ml incubated for 24 hrs by HPLC analysis. Format: physicochemical. To be noted: buffer, pH 1, 24 h, at 125 µg/mL. The essentials:
as §2

Series [7] is described as follows: Cmax in beagle dog assessed as pibrentasvir1 level at 40 mg, po measured up to 24 hrs. The following applies: in vivo. Set-up: route oral, dose 40 mg, time <=24. Format: ADME, organism-based, Canis lupus familiaris. The procedure, abridged: (§3)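 The dose equalled 40 mg PIB after adjustment for prodrug MW. Food was returned at 12 h. K2EDTA plasma was sampled at 0.25–24 h. Cmax is in ng/mL and AUC in ng·h/mL.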

A short description of series [8]: AUC in beagle dog assessed as pibrentasvir1 level at 40 mg, po measured up to 24 hrs. Format: ADME, organism-based, Canis lupus familiaris. Set-up: route oral, dose 40 mg, time <=24. To be noted: in vivo. The procedure, abridged:
as §3

A short description of series [9]: AUC in CD1 mouse assessed as pibrentasvir1 level at 6 mg/kg, po measured up to 24 hrs. Format: ADME, organism-based. Set-up: route oral, dose 6 mg/kg, time <=24. To be noted: in vivo. The procedure, abridged:
(§4)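 CD-1 mice with free access to food and water received an oral gavage of prodrug or PIB at 10 mL/kg in 0.2% HPMC. The dose was adjusted for prodrug MW to equal 6 mg/kg PIB. K2EDTA blood was drawn at 0.25, 0.5, 1, 3, 6, 9, 12 and 24 h. Plasma was spun at 3200 x g for 5 min at ~4°C and stored below -15°C. PIB and prodrug were measured; AUC in ng·h/mL, Cmax in ng/mL.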

Series [10] in a line: Cmax in CD1 mouse assessed as pibrentasvir1 level at 6 mg/kg, po measured up to 24 hrs. To be noted: in vivo. Set-up: route oral, dose 6 mg/kg, time <=24. Format: ADME, organism-based. The procedure, abridged:
as §4

A short description of series [11]: AUC in CD1 mouse at 6 mg/kg, po measured up to 24 hrs. Format: ADME, organism-based. To be noted: in vivo. Set-up: route oral, dose 6 mg/kg, time <=24. The procedure, abridged:
as §4

Series [12] in a line: Protein binding in human plasma. The following applies: read-out: PPB (converted). Format: ADME, cell-free.
Series [13] is described as follows: Aqueous solubility of compound at pH 7. The class given is physicochemical.
The nature of series [14]: Apparent permeability in MDCK cells. To be noted: dog. The class given is ADME, cell-based, Canis lupus familiaris.
Series [15] can be described thus: Permeability by PAMPA. The class given is ADME.
The nature of series [16]: Aqueous solubility of compound at pH 2. The class given is physicochemical.
Series [17] is described as follows: Lipophilicity, logD of compound. Format: physicochemical. To be noted: octanol/water.
Series [18] in a line: AUC in beagle dog at 40 mg, po measured up to 24 hrs. Set-up: route oral, dose 40 mg, time <=24. The following applies: in vivo. Format: ADME, organism-based, Canis lupus familiaris. The procedure, abridged:
as §3

Series [19] can be described thus: Cmax in CD1 mouse at 3 mg/kg, po measured up to 24 hrs. Format: ADME, organism-based. Set-up: route oral, dose 3 mg/kg, time <=24. The following applies: in vivo. The procedure, abridged: (§5)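 CD-1 mice, fed ad libitum, were dosed orally at a prodrug-MW-adjusted dose equal to 3 mg/kg PIB, as a solution or suspension. Serial K2EDTA blood samples were taken from 0.25 to 24 h. Plasma was separated by centrifugation and kept frozen. PIB and prodrug levels were reported as Cmax (ng/mL) and AUC (ng·h/mL).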

Series [20] is described as follows: Cmax in beagle dog at 40 mg, po measured up to 24 hrs. The class given is ADME, organism-based, Canis lupus familiaris. Set-up: route oral, dose 40 mg, time <=24. The following applies: in vivo. The procedure, abridged:
as §3

The nature of series [21]: Cmax in beagle dog at 40 mg, po dosed as phase 2 tablet measured up to 24 hrs. The class given is ADME, organism-based, Canis lupus familiaris. Set-up: route oral, dose 40 mg, time <=24. The following applies: in vivo. The essentials: (§6)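 Fasted beagle dogs received the 40 mg phase 2 PIB tablet (amorphous drug in polymer support), crushed for dosing.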
A short description of series [22]: AUC in CD1 mouse at 3 mg/kg, po measured up to 24 hrs. The class given is ADME, organism-based. Set-up: route oral, dose 3 mg/kg, time <=24. To be noted: in vivo. The essentials:
as §5

The nature of series [23]: AUC in cynomolgus monkey at 2 mg/kg, po measured up to 12 hrs. Set-up: route oral, dose 2 mg/kg, time <=12. The following applies: in vivo. Format: ADME, organism-based, Macaca fascicularis. The essentials: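 Female cynomolgus monkeys were fasted overnight and dosed by gastric intubation with a suspension in 0.5% HPMC at 0.5 mL/kg. The dose was MW-adjusted to 2 mg/kg PIB equivalent, and food was returned at 4 h. Plasma was collected at intervals up to 12 h and assayed for PIB and prodrug to give AUC in ng·h/mL.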

The nature of series [24]: AUC in beagle dog at 40 mg, po dosed as phase 2 tablet measured up to 24 hrs. The following applies: in vivo. Format: ADME, organism-based, Canis lupus familiaris. Set-up: route oral, dose 40 mg, time <=24. The procedure, abridged:
as §6

≈ marks a conversion by molar mass, not a printed value.

The results in this text go back to ChEMBL document CHEMBL4725393, “Prodrug Strategies to Improve the Solubility of the HCV NS5A Inhibitor Pibrentasvir (ABT-530)” (J Med Chem, 2020).

Regarding `COC(=O)N[C@H](C(=O)N1CCC[C@H]1c1nc2cc(F)c([C@H]3CC[C@H](c4cc5nc([C@@H]6CCCN6C(=O)[C@@H](NC(=O)OC)[C@@H](C)OC)n(C(=O)OCCCOP(=O)(O)O)c5cc4F)N3c3cc(F)c(N4CCC(c5ccc(F)cc5)CC4)c(F)c3)cc2[nH]1)[C@@H](C)OC`, the thermodynamic solubility (in general, solubility found after equilibrating the solid with the medium) worked out at 631 µg/mL (≈ 487 µM) in series [1] and 23 µg/mL (≈ 17.8 µM) in series [4]. Further, the Stabilty was less than 20% in series [2], less than 1% in series [5] and 54% in [6]. Also, in series [3], the solubility (as a rule, how much of the substance goes into solution per volume) was more than 1000 µg/mL. Further, the results for the Cmax in series [7] and in series [10] were 196 ng/mL and 26 ng/mL, respectively. Besides, the AUC (commonly the area under the concentration-time curve, a measure of exposure) in [8] came out at 2140 ng·h/mL; in series [9], 456 ng·h/mL.
Regarding `COC(=O)N[C@H](C(=O)N1CCC[C@H]1c1nc2cc(F)c([C@H]3CC[C@H](c4cc5nc([C@@H]6CCCN6C(=O)[C@@H](NC(=O)OC)[C@@H](C)OC)n(COC(=O)[C@@H](NC(=O)/C=C/C(=O)O)C(C)C)c5cc4F)N3c3cc(F)c(N4CCC(c5ccc(F)cc5)CC4)c(F)c3)cc2[nH]1)[C@@H](C)OC`, the solubility (thermodynamic) in series [1] was less than 0.2 µg/mL; in series [4] it was 203 µg/mL (≈ 151 µM). This molecule also gave a solubility in [3] of 542 µg/mL (≈ 404 µM). Moreover, in series [11], the area under the curve (AUC) at 24 h amounted to 354 ng·h/mL. Moreover, the Stabilty in [5] was determined as 67%; in series [6], 97%. Moreover, the AUC in series [9] was determined as 231 ng·h/mL. Also, in series [10], the Cmax (commonly the maximum level reached in the sampled fluid or tissue) came to 15 ng/mL.
With `CC(C)(C)[C@@H]1NC(=O)O[C@@H]2CCC[C@H]2OC/C=C/C(F)(F)c2nc3ccccc3nc2O[C@@H]2C[C@@H](C(=O)N[C@]3(C(=O)NS(=O)(=O)C4(C)CC4)C[C@H]3C(F)F)N(C2)C1=O` [GLECAPREVIR], in [12], the fraction unbound is 0.025. Moreover, the values for the solubility in series [13], in series [3] and in series [16] were 300 µg/mL (≈ 358 µM), 40 µg/mL (≈ 47.7 µM) and less than 100 µg/mL, respectively. Further, the Papp (as a rule, a coefficient for how fast a substance crosses the barrier) in series [14] is 1.4 ×10⁻⁶ cm/s; in series [15], 5.2 ×10⁻⁶ cm/s. For the same molecule, the logD (commonly the decadic logarithm of the distribution of all forms, ionised or not, between an organic phase and buffer at a given pH) in series [17] came to 2.5.
With `COC(=O)N[C@H](C(=O)N1CCC[C@H]1c1nc2cc([C@H]3CC[C@H](c4cc5nc([C@@H]6CCCN6C(=O)[C@@H](NC(=O)OC)[C@@H](C)OC)[nH]c5cc4F)N3c3cc(F)c(N4CCC(c5ccc(F)cc5)CC4)c(F)c3)c(F)cc2[nH]1)[C@@H](C)OC` [PIBRENTASVIR], the fraction unbound in series [12] is less than 0.001. Further, the solubility in series [13] was less than 0.1 µg/mL; in [3], 169 µg/mL (≈ 152 µM); in series [16], 420 µg/mL (≈ 377 µM). For the same molecule, the values for the thermodynamic solubility in series [1] and in [4] were less than 0.1 µg/mL and 422 µg/mL (≈ 379 µM), respectively. The AUC at 24 h in [18] is 3860 ng·h/mL; in [22], 5170 ng·h/mL; in series [11] it was 6720 ng·h/mL. In series [14], the Papp is less than 1 ×10⁻⁶ cm/s. For the same molecule, the peak concentration (Cmax) in [19] was found to be 280 ng/mL; in series [20], 339 ng/mL; in series [21] it was 239 ng/mL; in series [7] it was 339 ng/mL; in series [10], 408 ng/mL. In addition, the exposure (AUC) at 12 h in series [23] was 166 ng·h/mL. The AUC in series [8] was 3860 ng·h/mL; in series [9], 6720 ng·h/mL; in series [24], 2730 ng·h/mL. This molecule also registered a logD in series [17] of 5.7.
